Measured values as given in ChEMBL document CHEMBL1151937, “Synthesis and evaluation of an acyl-chain unsaturated analog of the Th2 biasing, immunostimulatory glycolipid, OCH” (Bioorg Med Chem Lett, 2009).
The source made the active and inactive calls. The calls are words filed in the database; no cut-off is given here.

Key:
Assay type in all cases: functional, cell-based
Splenocyte [1] = assay: Stimulation of mouse splenocyte proliferation by [3H]thymidine after 48 hrs by incorporation assay
Outline: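 Mouse splenocytes exposed to lipid at varying concentrations; proliferation read out as tritiated thymidine incorporation. Values are means of duplicate wells.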

iNKT = assay: Stimulation of human iNKT cell proliferation
Splenocyte [2] = assay: Stimulation of IFN-gamma production in C57BL/6 mouse splenocytes after 48 hrs by ELISA
Outline: (§1)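 C57BL/6 mouse splenocytes cultured 48 h with lipid over a range of concentrations; IL-4 and IFNγ measured in culture supernatants by standard sandwich ELISA. Values are means of duplicate wells.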

Splenocyte [3] = assay: Stimulation of IL4 production in C57BL/6 mouse splenocytes after 48 hrs by ELISA; outline: as §1

With `CCCCCCCCCCCCCCCCCCCC(=O)N[C@@H](CO[C@H]1O[C@H](CO)[C@H](O)[C@H](O)[C@H]1O)[C@H](O)[C@H](O)CCCCC` the Activity (Splenocyte [1]) was “Active”, the Activity (iNKT) was “inactive” and the Activity (Splenocyte [2]) was “inactive”. For the same molecule, the Activity (Splenocyte [3]) was “inactive”.

`CCCCC/C=C\C/C=C\CCCCCCCCCC(=O)N[C@@H](CO[C@H]1O[C@H](CO)[C@H](O)[C@H](O)[C@H]1O)[C@H](O)CCCCCC` was tested, and the Activity (Splenocyte [1]) was “Active”, the Activity (iNKT) was “inactive” and the Activity (Splenocyte [2]) was “Active”. For the same molecule, the Activity (Splenocyte [3]) was “Active”.

`CCCCCCCCCCCCCCCCCCCCCCCC(=O)N[C@@H](CO[C@H]1O[C@H](CO)[C@H](O)[C@H](O)[C@H]1O)[C@H](O)[C@H](O)CCCCC` was tested, and the Activity (Splenocyte [1]) was “Active” and the Activity (iNKT) was “Active”.

`CCCCCCCCCCCCCCCCCCCC(=O)N[C@@H](CO[C@H]1O[C@H](CO)[C@H](O)[C@H](O)[C@H]1O)[C@H](O)CCCCCC` was tested, and the Activity (Splenocyte [1]) was “Active”, the Activity (iNKT) was “inactive” and the Activity (Splenocyte [2]) was “inactive”. For the same molecule, the Activity (Splenocyte [3]) was “inactive”.

With `CCCCC/C=C\C/C=C\CCCCCCCCCC(=O)N[C@@H](CO[C@H]1O[C@H](CO)[C@H](O)[C@H](O)[C@H]1O)[C@H](O)[C@H](O)CCCCCCCCCCCCCC` the Activity (Splenocyte [1]) was “Active” and the Activity (iNKT) was “Active”.
